Results pooled from the literature.
Compare with care: the assays were run in different laboratories.

CCc1cc(OC)c2nccc(N3CCc4c(cc(Cn5ccnc5)cc4-c4cn(C)nc4C(F)(F)F)C3=O)c2c1
MRT(0-inf) (male CD-1 mouse; plasma; intravenous; 3 mg/kg): 0.7 h

COc1cc(C2Oc3cc([C@H]4Oc5cc(O)cc(O)c5C(=O)[C@@H]4O)ccc3OC2CO)ccc1O (stereo partly shown)
MRT(0-inf) (male CD-1 mouse; plasma; intravenous; 2 mg/kg): 0.103 h

CCc1cc(C(=O)NC)c2nccc(N3CCc4c(cc(Cn5ccnc5)cc4-c4cn(C)nc4C(F)(F)F)C3=O)c2c1
MRT(0-inf) (male CD-1 mouse; plasma; oral; 50 mg/kg): 3.1 h

CC(C)(Nc1nc(-c2ccccn2)nc2ccccc12)c1ccccn1
MRT(0-t) (female BALB/c mouse; plasma; intravenous; 1 mg/kg): 1.2 h

CC1(C)CC[C@]2(C(=O)O)CC[C@]3(C)C(=CC[C@@H]4[C@@]5(C)C[C@@H](O)[C@H](OC(=O)/C=C/c6ccc(O)cc6)C(C)(C)[C@@H]5CC[C@]43C)[C@@H]2C1 (relative stereo)
MRT(0-inf) (mouse; plasma; intraperitoneal; 85 µmol/kg; single dose): 11.9 h

c1ccc(-c2nc(N3CCC(c4ccccn4)C3)c3ccccc3n2)nc1 (stereo not shown)
MRT(0-t) (female BALB/c mouse; plasma; oral; 12.5 mg/kg): 5.1 h

COc1nc(-c2cc(C)c(N[C@@H](C)c3c(F)cc(F)cc3F)nn2)ccc1-n1cnc(C)c1
MRT(0-t) (male CD-1 mouse; plasma; intravenous; 1 mg/kg; single dose): 3.3 h

Cc1cc(NC(=O)c2cccc3cc(-c4cccc5[nH]nc(N)c45)ccc23)ccc1F
MRT(0-inf) (male CD-1 mouse; brain; oral; 10 mg/kg): 3.74 h

COc1ccc2nccc(N3CCc4c(cc(Cn5ccnc5)cc4-c4cn(C)nc4C(F)(F)F)C3=O)c2c1
MRT(0-inf) (male CD-1 mouse; plasma; oral; 10 mg/kg): 1.4 h

COc1nc(-c2cc(C)c(N[C@@H](C)c3cc(F)cc(F)c3)nn2)ccc1-n1cnc(C)c1
MRT(0-t) (male CD-1 mouse; plasma; intravenous; 1 mg/kg; single dose): 3.3 h
